Data: ChEMBL document CHEMBL2321734, “Novel antiviral activity of l-dideoxy bicyclic nucleoside analogues versus vaccinia and measles viruses in vitro” (J Med Chem, 2013)
Activity calls are given as the source filed them. No cut-off for these calls is given here.

Tests used:
[1] = system: BSC-1; assay: Cytotoxicity against african green monkey BSC1 cells infected with Vaccinia virus-WR luciferase reporter virus v3 assessed as visible cytotoxic effect at 10 uM incubated for 30 mins prior to inoculation measured after 2 hrs by phase contrast microscopic analysis; assay type: cell-based; settings: chlorocebus aethiops, bsc-1, 2 h
[2] = system: Vaccinia virus; assay: Antiviral activity against Vaccinia virus WR expressing luciferase reporter virus v3 infected in rabbit RK13 cells assessed as inhibition of early stages of VACV replication at 10 uM incubated for 30 mins prior to inoculation measured after 2 hrs by luciferase reporter gene assay relative to control; assay type: functional; settings: Orthopoxvirus vaccinia, RK-13
[3] = system: Vaccinia virus; assay: Antiviral activity against Vaccinia virus WR infected in african green monkey BSC1 cells after 4 days by plaque reduction assay; assay type: functional, organism-based; settings: Orthopoxvirus vaccinia, BSC-1, 96 h
[4] = system: BSC-1; assay: Cytotoxicity against african green monkey BSC1 cells infected with Vaccinia virus-WR after 4 days; assay type: cell-based; settings: chlorocebus aethiops, bsc-1, 96 h
[5] = Cytotoxicity against human HFFF cells assessed as cell viability by CellTitre-Glo Luminescent Cell Viability assay; assay type: cell-based
[6] = Cytotoxicity against african green monkey BSC1 cells assessed as ATP levels […] by CellTitre-Glo Luminescent Cell Viability assay; assay type: cell-based, BSC-1; settings: chlorocebus aethiops
[7] = system: Measles morbillivirus; assay: Antiviral activity against wild type Measles virus mWTFb infected in simian B95a cells assessed as virus-induced cytopathogenicity incubated for 30 mins prior to inoculation measured after 3 days by phase contrast microscopy; assay type: functional, organism-based
[8] = system: Vaccinia virus; assay: Ratio of cidofovir IC50 to compound IC50 for Vaccinia virus WR; assay type: functional, Orthopoxvirus vaccinia
[9] = system: Measles morbillivirus; assay: Antiviral activity against Measles virus Edmonston infected in african green monkey BSC-1 cells assessed as virus-induced cytopathogenicity incubated for 30 mins prior to inoculation measured after 3 days by phase contrast microscopy; assay type: functional
Summary of the method: (§1)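 Cells grown to 80% confluence in 96-well plates and pretreated 30 min with drug-containing medium. Infection was 100 pfu (HSV-1/2, adenovirus 5) or 100 sfu (measles) per well, then 3 days in DMEM without FBS or antibiotics with drug at 1–100 µM. CPE was scored by phase contrast against virus-only controls. TCID50 is the 50% CPE reduction, averaged over 3 experiments by Reed–Muench.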

[10] = system: Human alphaherpesvirus 1; assay: Antiviral activity against HSV 1 NCPV 17+ infected in african green monkey BSC-1 cells assessed as virus-induced cytopathogenicity incubated for 30 mins prior to inoculation measured after 3 days by phase contrast microscopy; assay type: functional; summary of the method: as §1
[11] = Selectivity index, ratio of CC50 for african green monkey BSC1 cells to IC50 for Vaccinia virus-WR; assay type: functional, BSC-1
[12] = system: Human adenovirus 5; assay: Antiviral activity against Adenovirus type 5 ATCC VR-5 infected in human HFFF cells assessed as virus-induced cytopathogenicity incubated for 30 mins prior to inoculation measured after 3 days by phase contrast microscopy; assay type: functional; summary of the method: as §1
[13] = system: Human adenovirus 5; assay: Antiviral activity against Adenovirus type 5 ATCC VR-5 infected in african green monkey BSC1 cells assessed as virus-induced cytopathogenicity incubated for 30 mins prior to inoculation measured after 3 days by phase contrast microscopy; assay type: functional, BSC-1; summary of the method: as §1
[14] = system: Measles morbillivirus; assay: Ratio of ribavirin TCID50 to compound TCID50 for wild type Measles virus mWTFb; assay type: functional
[15] = system: Measles morbillivirus; assay: Antiviral activity against Measles virus Edmonston infected in simian B95a cells assessed as virus-induced cytopathogenicity incubated for 30 mins prior to inoculation measured after 3 days by phase contrast microscopy; assay type: functional; summary of the method: as §1
[16] = system: Human alphaherpesvirus 1; assay: Antiviral activity against HSV 1 NCPV 17+ infected in human HFFF cells assessed as virus-induced cytopathogenicity incubated for 30 mins prior to inoculation measured after 3 days by phase contrast microscopy; assay type: functional; summary of the method: as §1
[17] = system: Human alphaherpesvirus 2; assay: Antiviral activity against HSV 2 NCPV 132349 infected in african green monkey BSC-1 cells assessed as virus-induced cytopathogenicity incubated for 30 mins prior to inoculation measured after 3 days by phase contrast microscopy; assay type: functional; summary of the method: as §1
[18] = system: Human alphaherpesvirus 2; assay: Antiviral activity against HSV 2 NCPV 132349 infected in human HFFF cells assessed as virus-induced cytopathogenicity incubated for 30 mins prior to inoculation measured after 3 days by phase contrast microscopy; assay type: functional; summary of the method: as §1

Compound | Activity [1] | inhibition at 10 µM [2] [%] | IC50 [3] [µM] | Activity [4] | further results
CCCCCCCCc1cc2cn([C@@H]3CC[C@H](CO)O3)c(=O)nc2o1 | Non-toxic | 41.9 |  |  | 
CCCCCCc1cc2cn([C@@H]3CC[C@H](CO)O3)c(=O)nc2o1 | Non-toxic | 70.7 |  |  | 
COCCCCCCCCCCCCCc1cc2cn([C@@H]3CC[C@H](CO)O3)c(=O)nc2o1 | Non-toxic | 60.5 |  |  | 
CCCCc1ccc(-c2cc3cn([C@@H]4CC[C@H](CO)O4)c(=O)nc3o2)cc1 | Non-toxic | 43.7 |  |  | 
CCCCCCCCCCCCCOCc1cc2cn([C@@H]3CC[C@H](CO)O3)c(=O)nc2o1 | Non-toxic | 43.9 | 3.4 | Non-toxic | 
CCCCCCCCCc1cc2cn([C@@H]3CC[C@H](CO)O3)c(=O)nc2o1 | Non-toxic | 38.1 |  |  | 
CCCOCCCCCCCCCc1cc2cn([C@@H]3CC[C@H](CO)O3)c(=O)nc2o1 | Non-toxic | 46.8 | 1.9 | Non-toxic | CC50 [5]: > 100 µM; CC50 at 96 h [6]: 89.1 µM
CC(C)OCCCCCCCCCc1cc2cn([C@@H]3CC[C@H](CO)O3)c(=O)nc2o1 | Non-toxic | 79.9 |  |  | 
Nc1ccn(C[C@@H](CO)OCP(=O)(O)O)c(=O)n1 [CIDOFOVIR] |  | 94.6 | 11.5 |  | inhibition [7]: inactive; CC50 [5]: > 100 µM; CC50 at 96 h [6]: > 100 µM
CCCCCCOCCCCCCCCCc1cc2cn([C@@H]3CC[C@H](CO)O3)c(=O)nc2o1 | Non-toxic | 35.7 | 0.19 | Non-toxic | CC50 [5]: > 100 µM; Ratio IC50 [8]: 60; CC50 at 96 h [6]: 74.1 µM
CCOCCCCCCCCCc1cc2cn([C@@H]3CC[C@H](CO)O3)c(=O)nc2o1 | Non-toxic | 79.9 | 12.9 | Non-toxic | CC50 [5]: > 100 µM; CC50 at 96 h [6]: 79.4 µM
CCC(C)OCCCCCCCCCc1cc2cn([C@@H]3CC[C@H](CO)O3)c(=O)nc2o1 (some centres not stated) | Non-toxic | 69.9 |  |  | 
CC(C)(C)OCCCCCCCCCc1cc2cn([C@@H]3CC[C@H](CO)O3)c(=O)nc2o1 | Non-toxic | 70.7 |  |  | 
CCCCCCCCCCCCc1cc2cn([C@@H]3CC[C@H](CO)O3)c(=O)nc2o1 | Non-toxic | 96.4 |  |  | 
NC(=O)c1ncn([C@@H]2O[C@H](CO)[C@@H](O)[C@H]2O)n1 [RIBAVIRIN] |  |  |  |  | IC50 [7]: 1160 µM
CCCCOCCCCCCCCCc1cc2cn([C@@H]3CC[C@H](CO)O3)c(=O)nc2o1 | Non-toxic | 27.5 | 1.8 | Non-toxic | CC50 [5]: > 100 µM; CC50 at 96 h [6]: > 100 µM
CCCCCc1ccc(-c2cc3cn([C@@H]4CC[C@H](CO)O4)c(=O)nc3o2)cc1 | Non-toxic | 73.6 |  |  | 
CCCCCCCc1cc2cn([C@@H]3CC[C@H](CO)O3)c(=O)nc2o1 | Non-toxic | 43.2 |  |  | 
COC[C@H]1OC(=O)c2coc3c2[C@@]1(C)C1=C(C3=O)[C@@H]2CCC(=O)[C@@]2(C)C[C@H]1OC(C)=O [WORTMANNIN] |  |  |  |  | IC50 [7]: 75 µM
CCCCCCCCCCOCCCCc1cc2cn([C@@H]3CC[C@H](CO)O3)c(=O)nc2o1 | Non-toxic | 26.1 | 2.2 | Non-toxic | 
CC(C)COCCCCCCCCCc1cc2cn([C@@H]3CC[C@H](CO)O3)c(=O)nc2o1 | Non-toxic | 64.3 |  |  | 
CCCCCCOCCCCCCCCc1cc2cn([C@@H]3CC[C@H](CO)O3)c(=O)nc2o1 | Non-toxic | 37.2 | 1.7 | Non-toxic | 
CCCCCCCCCCc1cc2cn([C@@H]3CC[C@H](CO)O3)c(=O)nc2o1 | Non-toxic | 45.7 |  |  | 
CCCCCOCCCCCCCCCc1cc2cn([C@@H]3CC[C@H](CO)O3)c(=O)nc2o1 | Non-toxic | 27.7 | 0.19 | Non-toxic | TCID50 [9]: >50 µM; TCID50 [10]: >50 µM; Ratio CC50/IC50 [11]: >500; CC50 [5]: > 100 µM; TCID50 [12]: >50 µM; TCID50 [13]: >50 µM; Ratio [14]: 150; TCID50 [15]: >50 µM; TCID50 [16]: >50 µM; Ratio IC50 [8]: 60; TCID50 [17]: >50 µM; TCID50 [18]: >50 µM; CC50 at 96 h [6]: > 100 µM
